Here are results for 4 compounds from ChEMBL document CHEMBL1909618, “Non-steroidal dissociated glucocorticoid agonists: indoles as A-ring mimetics and function-regulating pharmacophores” (Bioorg Med Chem Lett, 2011).

Assay [1] relates to Mus musculus. The assay can be described thus: Antiinflammatory activity in mouse plasma assessed as inhibition of LPS-induced TNFalpha production at 10 mg/kg, po administered 1 hr before LPS challenge measured after 1 hr. It counts as functional. The gist of the method: (§1)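 Mice received compound orally in Cremophor RH 1 h before LPS challenge. Plasma TNF-α was measured 1 h after challenge. n = 8 per group; doses were 3 and 10 mg/kg.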

Assay [2] concerns Mus musculus. The assay can be described thus: Antiinflammatory activity in po dosed mouse plasma assessed as inhibition of LPS-induced TNFalpha production administered 1 hr before LPS challenge measured after 1 hr. It counts as functional. The gist of the method:
as §1

The target in assay [3] is T1, Glucocorticoid receptor (Homo sapiens, UniProt P04150).
T1 sequence (P04150 whole entry): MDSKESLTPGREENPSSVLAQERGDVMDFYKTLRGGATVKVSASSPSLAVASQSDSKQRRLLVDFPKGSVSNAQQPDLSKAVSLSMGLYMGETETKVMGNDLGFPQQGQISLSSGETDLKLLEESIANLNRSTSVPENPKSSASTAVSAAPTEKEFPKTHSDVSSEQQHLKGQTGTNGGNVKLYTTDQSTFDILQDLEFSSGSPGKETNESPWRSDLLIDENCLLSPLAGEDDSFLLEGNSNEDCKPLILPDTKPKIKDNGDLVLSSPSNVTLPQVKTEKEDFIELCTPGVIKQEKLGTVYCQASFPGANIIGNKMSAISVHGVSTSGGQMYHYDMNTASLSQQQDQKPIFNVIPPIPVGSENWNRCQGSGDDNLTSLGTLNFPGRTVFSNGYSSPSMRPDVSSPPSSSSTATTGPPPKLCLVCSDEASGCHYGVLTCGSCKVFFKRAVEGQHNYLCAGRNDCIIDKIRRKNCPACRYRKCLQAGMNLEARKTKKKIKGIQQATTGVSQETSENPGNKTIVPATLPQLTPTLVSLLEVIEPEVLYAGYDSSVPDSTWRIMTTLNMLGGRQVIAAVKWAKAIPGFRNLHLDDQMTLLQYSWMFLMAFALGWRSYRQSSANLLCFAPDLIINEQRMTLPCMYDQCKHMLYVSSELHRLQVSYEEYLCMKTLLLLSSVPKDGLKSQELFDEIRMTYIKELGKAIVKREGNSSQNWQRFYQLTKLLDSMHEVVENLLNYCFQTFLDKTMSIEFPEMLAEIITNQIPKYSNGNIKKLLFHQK
As to the kind of experiment: Transactivation activity of glucocorticoid receptor in HFF assessed as induction of aromatase activity by measuring beta-estradiol activity after 18 to 24 hrs by ELISA. Particulars: read-out: EC50. On the technique in general: In an ELISA, binding on a coated surface is turned into a signal by an enzyme label.

Assay [4] addresses T2, Glucocorticoid receptor (Homo sapiens) (UniProt P04150).
T2 sequence (whole entry): T1 sequence (P04150 whole entry)
As to the kind of experiment: Transactivation activity of glucocorticoid receptor in HFF assessed as induction of aromatase activity by measuring beta-estradiol activity after 18 to 24 hrs by ELISA relative to Dexamethasone.

The target of assay [5] is T1, Glucocorticoid receptor. As to the kind of experiment: Displacement of tetramethylrhodamine-labeled Dexamethasone from human recombinant glucocorticoid receptor expressed in baculovirus infected insect cells by fluorescence polarization assay. (In fluorescence polarisation assays a small probe gives low polarisation when free and higher when bound to something large.)

A further assay concerns the target T3, Progesterone receptor (Homo sapiens, UniProt P06401).
T3 sequence (P06401 whole entry): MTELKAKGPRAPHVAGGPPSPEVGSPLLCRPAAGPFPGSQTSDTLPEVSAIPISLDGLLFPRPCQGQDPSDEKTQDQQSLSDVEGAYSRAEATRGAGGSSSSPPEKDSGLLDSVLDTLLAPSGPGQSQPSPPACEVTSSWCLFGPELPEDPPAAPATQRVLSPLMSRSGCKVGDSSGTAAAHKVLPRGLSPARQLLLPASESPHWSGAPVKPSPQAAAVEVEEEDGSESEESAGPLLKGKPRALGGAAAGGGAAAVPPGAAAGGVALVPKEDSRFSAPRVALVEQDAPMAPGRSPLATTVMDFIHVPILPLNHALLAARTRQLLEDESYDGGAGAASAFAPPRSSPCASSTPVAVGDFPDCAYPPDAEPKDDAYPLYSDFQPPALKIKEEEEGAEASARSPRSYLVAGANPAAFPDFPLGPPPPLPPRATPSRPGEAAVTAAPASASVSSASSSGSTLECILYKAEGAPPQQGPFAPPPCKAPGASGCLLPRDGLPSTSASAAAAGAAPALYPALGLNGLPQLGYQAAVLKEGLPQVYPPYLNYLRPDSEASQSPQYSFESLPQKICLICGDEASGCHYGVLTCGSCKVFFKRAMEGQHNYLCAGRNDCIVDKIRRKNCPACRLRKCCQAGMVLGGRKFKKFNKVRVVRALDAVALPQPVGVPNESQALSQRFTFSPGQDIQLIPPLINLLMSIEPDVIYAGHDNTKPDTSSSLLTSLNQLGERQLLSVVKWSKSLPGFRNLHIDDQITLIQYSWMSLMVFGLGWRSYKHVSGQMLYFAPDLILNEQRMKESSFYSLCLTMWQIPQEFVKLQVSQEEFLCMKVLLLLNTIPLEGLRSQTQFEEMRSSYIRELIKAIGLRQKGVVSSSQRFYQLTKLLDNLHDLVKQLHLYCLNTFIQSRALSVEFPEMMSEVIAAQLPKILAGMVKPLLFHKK
The assay can be described thus: Displacement of tetramethylrhodamine-labeled RU-486 from human recombinant progesterone receptor expressed in baculovirus infected insect cells by fluorescence polarization assay. Summed up:
(§2)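 Fluorescence polarization competition assays with recombinant human receptors in lysates of baculovirus-infected insect cells. Reactions contained 1% DMSO and ran 1 h at room temperature.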

Assay [6] deals with T4, Androgen receptor (Homo sapiens) (UniProt P10275).
T4 sequence (whole entry): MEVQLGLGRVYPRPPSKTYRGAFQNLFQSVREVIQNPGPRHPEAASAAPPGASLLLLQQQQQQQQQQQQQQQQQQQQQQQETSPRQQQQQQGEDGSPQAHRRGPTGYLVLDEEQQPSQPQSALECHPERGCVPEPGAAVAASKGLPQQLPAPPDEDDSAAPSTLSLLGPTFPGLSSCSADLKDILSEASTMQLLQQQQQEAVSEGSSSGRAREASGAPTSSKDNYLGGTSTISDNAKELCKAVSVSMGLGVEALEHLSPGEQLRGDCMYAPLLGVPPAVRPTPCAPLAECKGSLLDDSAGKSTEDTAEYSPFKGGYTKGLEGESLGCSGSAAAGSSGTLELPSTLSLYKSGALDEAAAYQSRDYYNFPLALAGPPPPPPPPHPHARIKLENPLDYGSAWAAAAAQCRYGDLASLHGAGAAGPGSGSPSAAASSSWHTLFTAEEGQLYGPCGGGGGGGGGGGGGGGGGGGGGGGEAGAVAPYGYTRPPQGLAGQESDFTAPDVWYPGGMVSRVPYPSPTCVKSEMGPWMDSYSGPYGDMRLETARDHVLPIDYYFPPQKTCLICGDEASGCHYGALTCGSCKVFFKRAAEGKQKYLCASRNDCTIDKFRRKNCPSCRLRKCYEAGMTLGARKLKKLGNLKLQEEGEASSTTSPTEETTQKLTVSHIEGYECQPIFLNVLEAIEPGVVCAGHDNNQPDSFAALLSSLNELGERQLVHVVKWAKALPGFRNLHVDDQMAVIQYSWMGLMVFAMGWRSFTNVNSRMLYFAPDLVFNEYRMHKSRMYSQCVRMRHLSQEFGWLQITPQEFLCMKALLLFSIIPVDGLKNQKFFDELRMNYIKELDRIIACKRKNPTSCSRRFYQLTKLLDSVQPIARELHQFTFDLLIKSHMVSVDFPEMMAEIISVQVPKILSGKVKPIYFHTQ
The assay can be described thus: Displacement of [3H]-testosterone from human recombinant androgen receptor expressed in baculovirus infected insect cells at 1100 nM. The gist of the method:
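Competition of test compound at a single concentration against 10 nM ³H-testosterone for binding to recombinant human AR in lysates of baculovirus-infected cells. Dihydrotestosterone at 2 µM served as the positive control. Results are expressed as % of control.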
For orientation: In a radioligand displacement assay an active substance lowers the binding of a labelled ligand.

In assay [7] the target is T1, Glucocorticoid receptor. The assay can be described thus: Agonist activity at glucocorticoid receptor in HFF assessed as inhibition of IL1-induced IL-6 production after 18 to 24 hrs. It counts as functional.
Assay [8] deals with T2, Glucocorticoid receptor (Homo sapiens). As to the kind of experiment: Agonist activity at glucocorticoid receptor in HFF assessed as inhibition of IL1-induced IL-6 production after 18 to 24 hrs relative to Dexamethasone. It counts as functional. Summed up: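 Human foreskin fibroblasts stimulated with IL-1 (1 ng/mL) in the presence of test compound, incubated at 37 °C for 18–24 h. IL-6 in the culture medium was quantified by electrochemiluminescence, DELFIA or ELISA. IC50 and % maximal efficacy were reported.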

Assay [9] concerns the target T1, Glucocorticoid receptor. The assay can be described thus: Agonist activity at glucocorticoid receptor in human HeLa cells transfected with luciferase gene linked to MMTV promoter assessed as luciferase transactivation activity. It counts as functional, cell-based.
For assay [10], the target named is T2, Glucocorticoid receptor (Homo sapiens). As to the kind of experiment: Agonist activity at glucocorticoid receptor in human HeLa cells transfected with luciferase gene linked to MMTV promoter assessed as luciferase transactivation activity relative to Dexamethasone. It counts as functional, cell-based. The gist of the method: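 HeLa cells stably carrying an MMTV-luciferase construct were exposed to compound for 6 h at 37 °C, 5% CO2. Cells were then lysed and luminescence read with a Steady-Glo reagent. EC50 and % maximal efficacy were reported.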

For assay [11], the system named is Mus musculus. The assay can be described thus: Antiinflammatory activity in mouse plasma assessed as inhibition of LPS-induced TNFalpha production at 3 mg/kg, po administered 1 hr before LPS challenge measured after 1 hr. It counts as functional. The gist of the method: as §1
Assay [12] has as its target T5, Mineralocorticoid receptor (Homo sapiens, UniProt P08235).
T5 sequence (P08235 whole entry): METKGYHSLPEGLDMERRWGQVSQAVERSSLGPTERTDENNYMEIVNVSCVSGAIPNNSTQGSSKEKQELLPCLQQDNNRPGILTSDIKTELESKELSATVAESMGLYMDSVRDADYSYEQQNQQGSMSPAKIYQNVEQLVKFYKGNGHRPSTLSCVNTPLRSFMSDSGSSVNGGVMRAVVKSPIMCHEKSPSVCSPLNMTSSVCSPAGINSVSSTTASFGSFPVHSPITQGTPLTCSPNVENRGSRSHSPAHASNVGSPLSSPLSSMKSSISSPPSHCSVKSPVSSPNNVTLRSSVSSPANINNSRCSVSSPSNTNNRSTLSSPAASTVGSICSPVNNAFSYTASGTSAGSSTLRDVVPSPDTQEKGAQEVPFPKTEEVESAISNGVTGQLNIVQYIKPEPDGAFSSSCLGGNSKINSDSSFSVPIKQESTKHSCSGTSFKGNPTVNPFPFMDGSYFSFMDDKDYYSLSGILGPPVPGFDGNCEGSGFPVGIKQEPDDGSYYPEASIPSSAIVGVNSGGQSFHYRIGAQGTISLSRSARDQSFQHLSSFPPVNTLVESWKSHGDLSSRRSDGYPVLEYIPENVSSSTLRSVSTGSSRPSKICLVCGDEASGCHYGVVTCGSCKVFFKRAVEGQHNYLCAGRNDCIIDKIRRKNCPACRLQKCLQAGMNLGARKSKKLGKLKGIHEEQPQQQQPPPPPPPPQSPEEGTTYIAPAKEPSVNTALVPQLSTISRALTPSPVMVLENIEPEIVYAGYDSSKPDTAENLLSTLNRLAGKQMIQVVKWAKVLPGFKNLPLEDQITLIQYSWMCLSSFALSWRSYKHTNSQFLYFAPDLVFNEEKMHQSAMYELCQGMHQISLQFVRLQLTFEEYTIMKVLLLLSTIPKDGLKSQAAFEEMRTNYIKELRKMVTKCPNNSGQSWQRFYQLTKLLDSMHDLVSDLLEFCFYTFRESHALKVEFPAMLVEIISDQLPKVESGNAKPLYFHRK
The assay can be described thus: Displacement of tetramethylrhodamine-labeled Dexamethasone from human recombinant mineralocorticoid receptor expressed in baculovirus infected insect cells by fluorescence polarization assay. Summed up:
as §2

The source made the active and inactive calls. The calls are words filed in the database; no cut-off is given here. Bounds are passed on as bounds.

In the case of `CC(C)(C[C@@](O)(Cc1cc2ccccc2[nH]1)C(F)(F)F)c1cc(Br)cc2c1OCC2`, the inhibition in vivo – broadly, the percentage by which the read-out fell short of the control – at 10 mg/kg with Mus musculus [1] came out at 61%. In the assay on Mus musculus [2], the ED50 (as a rule, the dose at which the effect has come halfway, by size or by number of responders) is below 10 mg/kg.

For the compound `COc1ccc(F)cc1C(C)(C)CC(O)(Cc1cc2ccccc2[nH]1)C(F)(F)F` (racemic), on Glucocorticoid receptor [3], the concentration for a half-maximal effect (EC50) – broadly, the concentration needed to bring the measured effect to its halfway point – was found to be 23 nM. For the same compound, the Efficacy in assay [4] worked out at 93%. Moreover, the IC50 (in general, the concentration needed to halve the response being measured) on Glucocorticoid receptor [5] turned out to be 22 nM; at Progesterone receptor, 290 nM; on Glucocorticoid receptor [7], 7 nM. Moreover, the result in assay [6] was inactive.

On to `CC(C)(CC(O)(Cc1cc2cc(C#N)ccc2[nH]1)C(F)(F)F)c1cc(S(C)(=O)=O)cc2c1OCC2` (racemic), for which the Efficacy in [8] was found to be 85%; in assay [4], 63%; in [10] it was 4%. Moreover, the EC50 at Glucocorticoid receptor [3] is 80 nM; on Glucocorticoid receptor [9], above 2000 nM. Besides, the inhibition entry in the assay with Mus musculus [11] was “inactive”. The inhibition in vivo at 10 mg/kg with Mus musculus [1] stood at 77%. In the assay on Mus musculus [2], the ED50 is below 10 mg/kg. Besides, the IC50 on Glucocorticoid receptor [5] is 5 nM; on Progesterone receptor, above 2000 nM; in assay [12], 1450 nM; at Glucocorticoid receptor [7] it was 49 nM.

In the case of `CC(C)(CC(O)(Cc1cc2ccc(C#N)cc2[nH]1)C(F)(F)F)c1cc(S(C)(=O)=O)cc2c1OCC2` (racemic), the Efficacy was found to be 89% in assay [8], 98% in [4] and 10% in assay [10]. Further, the results for the EC50 on Glucocorticoid receptor [3] and on Glucocorticoid receptor [9] were 125 nM and above 2000 nM, respectively. The inhibition in vivo at 3 mg/kg in the assay with Mus musculus [11] stood at 66%. Besides, the inhibition in vivo at 10 mg/kg in the assay with Mus musculus [1] is 66%. Besides, the ED50 with Mus musculus [2] was below 10 mg/kg. Also, the IC50 was 5 nM at Glucocorticoid receptor [5], above 2000 nM on Progesterone receptor, 430 nM in [12] and 39 nM on Glucocorticoid receptor [7].
